Experimental data: ChEMBL document CHEMBL4028909, “Discovery of an Orally Bioavailable Benzofuran Analogue That Serves as a β-Amyloid Aggregation Inhibitor for the Potential Treatment of Alzheimer's Disease” (J Med Chem, 2018)

Key:
Mus musculus [1] = test: Reversal of cognitive deficit in amyloid beta (1 to 42)-treated Alzheimer's disease ICR mouse model assessed as increase in spatial memory function administered orally for 3 consecutive days by Y maze test; assay type: functional
Method in brief: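 Acute AD model: preformed Aβ aggregates injected directly into the brains of normal mice to induce acute neurotoxicity. Compound given orally for three consecutive days, then the Y-maze was run. Read-out is percentage of spontaneous alternation, compared against normal and vehicle-treated mice.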

Mus musculus [2] = test: Reversal of cognitive deficit in double APP/PS1 transgenic Alzheimer's disease mouse model assessed as increase in spatial memory function by measuring spontaneous alternation at 100 mg/kg, po qd administered for 8 weeks by Y maze test (reference value: 52.64 +/- 4.15%); assay type: functional
Method in brief: (§1)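 APP/PS1 double transgenic mice, 29 weeks old, dosed orally once daily at 30 or 100 mg/kg for eight weeks. Y-maze spontaneous alternation (%) was then measured against vehicle-treated mice, and mice were watched for apparent toxicity.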

Mus musculus [3] = test: Toxicity in double APP/PS1 transgenic Alzheimer's disease mouse model at 30 to 100 mg/kg, po qd administered for 8 weeks; assay type: organism-based; details: in vivo, 1344 h; method in brief: as §1
[4] = AUClast in mouse at 3 mg/kg, iv; assay type: ADME, organism-based; parameters: dose 3 mg/kg, time 0 - last, route intravenous; details: in vivo
Method in brief: (§2)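 Mice received a single dose of 3 mg/kg i.v. or 3, 10 or 30 mg/kg orally. Plasma concentration-time profiles were analysed for AUC from zero to infinity and to the last measured time (hr*ng/mL), Cmax (ng/mL, C0 after i.v.), Tmax and terminal half-life (hr), and oral bioavailability (%).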

[5] = Tmax in mouse at 3 mg/kg, po; assay type: ADME, organism-based; details: in vivo
Method in brief: (§3)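 Mouse pharmacokinetics: single i.v. dose of 3 mg/kg, or oral doses of 3, 10 and 30 mg/kg. Plasma concentration–time curves gave T1/2 (terminal, hr), Tmax (hr), Cmax, AUC and bioavailability (%).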

[6] = AUClast in mouse at 3 mg/kg, po; assay type: ADME, organism-based; parameters: dose 3 mg/kg, time 0 - last, route oral; details: in vivo; method in brief: as §2
[7] = AUC (infinity) in mouse at 3 mg/kg, po; assay type: ADME, organism-based; parameters: dose 3 mg/kg, time infinity, route oral; details: in vivo; method in brief: as §2
[8] = Terminal half life in mouse at 10 mg/kg, po; assay type: ADME, organism-based; details: in vivo, read-out: beta t1/2 (converted); method in brief: as §3
[9] = Oral bioavailability in mouse at 10 mg/kg; assay type: ADME, organism-based; details: in vivo; method in brief: as §2
[10] = Terminal half life in mouse at 30 mg/kg, po; assay type: ADME, organism-based; details: in vivo, read-out: beta t1/2 (converted); method in brief: as §3
[11] = Tmax in mouse at 30 mg/kg, po; assay type: ADME, organism-based; details: in vivo; method in brief: as §3
[12] = Clearance in iv dosed rat; assay type: ADME, organism-based; details: in vivo
[13] = Clearance in iv dosed dog; assay type: ADME, organism-based, Canis lupus familiaris; details: in vivo
[14] = Clearance in iv dosed monkey; assay type: ADME, organism-based, Macaca mulatta; details: rhesus monkey, in vivo
[15] = Half life in po dosed dog; assay type: ADME, organism-based, Canis lupus familiaris; details: in vivo
[16] = Cmax in po dosed dog; assay type: ADME, organism-based, Canis lupus familiaris; parameters: route oral; details: in vivo
[17] = Cmax in po dosed monkey; assay type: ADME, organism-based, Macaca mulatta; parameters: route oral; details: rhesus monkey, in vivo
[18] = Cmax in po dosed ICR mouse; assay type: ADME, organism-based; parameters: route oral; details: in vivo
[19] = AUC in po dosed monkey; assay type: ADME, organism-based, Macaca mulatta; details: rhesus monkey, in vivo
[20] = AUC in po dosed ICR mouse; assay type: ADME, organism-based; details: in vivo
[21] = Ratio of AUC in ICR mouse brain to AUC in ICR mouse plasma at 10 mg/kg, po measured at 0.333 hrs; assay type: ADME, organism-based; details: read-out: Ratio AUC
Method in brief: (§4)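 ICR mice (n=3) given a single oral dose of 10 mg/kg. Brain and plasma were sampled over nine hours, at 0.333, 1, 3, 6 and 9 h. Kp was calculated as AUC_brain/AUC_plasma.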

[22] = Ratio of AUC in ICR mouse brain to AUC in ICR mouse plasma at 10 mg/kg, po measured at 6 hrs; assay type: ADME, organism-based; details: read-out: Ratio AUC; method in brief: as §4
[23] = Ratio of AUC in ICR mouse brain to AUC in ICR mouse plasma at 10 mg/kg, po measured at 9 hrs; assay type: ADME, organism-based; details: read-out: Ratio AUC; method in brief: as §4
Cytochrome P450 2C9 = Cytochrome P450 2C9 (Homo sapiens, UniProt P11712); test: Inhibition of CYP2C9 in human liver microsomes preincubated for 5 mins followed by addition of NADPH generating system measured after 20 mins by LC-MS/MS analysis; assay type: ADME
Cytochrome P450 2C9, sequence (P11712 whole entry): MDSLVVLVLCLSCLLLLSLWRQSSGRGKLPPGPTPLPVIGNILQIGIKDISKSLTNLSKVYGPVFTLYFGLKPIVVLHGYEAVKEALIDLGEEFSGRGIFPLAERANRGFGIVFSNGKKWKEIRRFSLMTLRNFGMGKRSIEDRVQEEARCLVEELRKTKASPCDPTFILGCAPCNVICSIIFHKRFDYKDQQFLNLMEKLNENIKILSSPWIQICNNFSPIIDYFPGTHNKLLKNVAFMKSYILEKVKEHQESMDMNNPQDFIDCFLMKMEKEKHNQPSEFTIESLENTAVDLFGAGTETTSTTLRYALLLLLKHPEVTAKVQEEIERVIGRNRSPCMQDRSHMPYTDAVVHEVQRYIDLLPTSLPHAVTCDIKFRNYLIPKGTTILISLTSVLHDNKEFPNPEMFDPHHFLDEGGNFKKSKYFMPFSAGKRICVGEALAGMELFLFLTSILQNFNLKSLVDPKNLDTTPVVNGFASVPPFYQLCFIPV
Method in brief: (§5)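 Inhibition of each CYP isozyme (1A2, 2A6, 2C8, 2C9, 2C19, 2D6, 3A4) was measured in human liver microsomes. IC50 values were reported in μM.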

Cytochrome P450 2C19 = Cytochrome P450 2C19 (Homo sapiens, UniProt P33261); test: Inhibition of CYP2C19 in human liver microsomes preincubated for 5 mins followed by addition of NADPH generating system measured after 20 mins by LC-MS/MS analysis; assay type: ADME; method in brief: as §5
Cytochrome P450 2C19, sequence (P33261 whole entry): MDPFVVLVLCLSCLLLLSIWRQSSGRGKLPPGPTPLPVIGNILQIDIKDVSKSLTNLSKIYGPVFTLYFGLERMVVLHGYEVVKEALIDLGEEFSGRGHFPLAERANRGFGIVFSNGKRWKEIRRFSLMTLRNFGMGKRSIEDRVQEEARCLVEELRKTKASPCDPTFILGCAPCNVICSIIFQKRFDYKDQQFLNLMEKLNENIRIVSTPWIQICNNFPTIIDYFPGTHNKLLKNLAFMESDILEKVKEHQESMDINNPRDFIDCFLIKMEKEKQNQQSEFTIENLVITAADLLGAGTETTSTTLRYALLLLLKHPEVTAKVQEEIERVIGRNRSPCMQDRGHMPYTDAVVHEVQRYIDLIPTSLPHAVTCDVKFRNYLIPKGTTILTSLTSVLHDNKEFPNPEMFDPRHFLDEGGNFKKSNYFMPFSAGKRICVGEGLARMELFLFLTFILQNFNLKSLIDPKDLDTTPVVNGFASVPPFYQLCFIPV

Cytochrome P450 3A4 = Cytochrome P450 3A4 (Homo sapiens, UniProt P08684); test: Inhibition of CYP3A4 in human liver microsomes preincubated for 5 mins followed by addition of NADPH generating system measured after 20 mins by LC-MS/MS analysis; assay type: ADME; method in brief: as §5
Cytochrome P450 3A4, sequence (P08684 whole entry): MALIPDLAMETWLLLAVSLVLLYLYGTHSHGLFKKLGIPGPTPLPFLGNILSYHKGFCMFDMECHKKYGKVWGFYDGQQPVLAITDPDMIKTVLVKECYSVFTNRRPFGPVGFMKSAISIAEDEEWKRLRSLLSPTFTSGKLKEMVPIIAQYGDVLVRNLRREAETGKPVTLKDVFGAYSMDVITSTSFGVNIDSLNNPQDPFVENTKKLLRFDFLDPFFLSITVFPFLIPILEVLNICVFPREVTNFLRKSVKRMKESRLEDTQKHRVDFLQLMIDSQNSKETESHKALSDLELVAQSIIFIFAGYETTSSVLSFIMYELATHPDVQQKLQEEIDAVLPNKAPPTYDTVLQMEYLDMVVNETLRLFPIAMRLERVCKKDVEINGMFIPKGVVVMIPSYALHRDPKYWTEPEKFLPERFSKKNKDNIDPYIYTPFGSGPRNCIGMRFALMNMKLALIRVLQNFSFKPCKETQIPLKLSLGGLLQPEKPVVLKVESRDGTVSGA

AUC(0-t) [4]: 1300 ng·h/mL
Tmax [5]: 0.7 h
AUC(0-t) [6]: 246 ng·h/mL
AUC(0-inf) [7]: 283 ng·h/mL
half-life [8]: 1.6 h
bioavailability [9]: 51.9%
half-life [10]: 3.3 h
Tmax [11]: 3 h
clearance [12]: 33 mL/min/kg
clearance [13]: 29 mL/min/kg
clearance [14]: 7 mL/min/kg
half-life [15]: 1.4 h
Cmax [16]: 1610 ng/mL
Cmax [17]: 969 ng/mL
Cmax [18]: 944 ng/mL
AUC [19]: 13700 ng·h/mL
AUC [20]: 13200 ng·h/mL
Kp at 0.333 h [21]: 1.2
Kp at 6 h [22]: 1.2
Kp at 9 h [23]: 1.4
IC50 (Cytochrome P450 2C9): > 50 µM
IC50 (Cytochrome P450 2C19): > 50 µM
IC50 (Cytochrome P450 3A4): > 50 µM
SMILES: COCCCc1ccc2oc(-c3ccc(OC)c(OC)c3)cc2c1
Activity (Mus musculus [1]): Dose-dependent effect
ED50 (Mus musculus [1]; po): 0.18 mg/kg
Activity (Mus musculus [2]): 63.93%
Activity (Mus musculus [3]): Non-Toxic
